Consider 44 compounds from ChEMBL document CHEMBL1156932, “Structure based drug design: development of potent and selective factor IXa (FIXa) inhibitors” (J Med Chem, 2010).

The structures appear in SMILES notation.

In general, Ki refers to the equilibrium dissociation constant of an inhibitor or competing ligand from its target.

The target of one assay is Coagulation factor X (Homo sapiens, UniProt P00742). The experiment in a line: Inhibition of factor 10a by amidolytic assay. The essentials: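 […] taken as the mean of at least three experiments. Variation between runs stated as under 10%.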
The next assay addresses Coagulation factor IX (Homo sapiens, UniProt P00740). As to the kind of experiment: Inhibition of human recombinant factor 9a by amidolytic assay.
Assay [1] in a line: Selectivity ratio of Ki for factor 10a to Ki for human recombinant factor 9a.
The nature of assay [2]: Selectivity ratio of Ki for uPA to Ki for human recombinant factor 9a.
Assay [3] concerns the target Urokinase-type plasminogen activator (Homo sapiens, UniProt P00749).

Coagulation factor IX, sequence (P00740 47-191 limits assumed): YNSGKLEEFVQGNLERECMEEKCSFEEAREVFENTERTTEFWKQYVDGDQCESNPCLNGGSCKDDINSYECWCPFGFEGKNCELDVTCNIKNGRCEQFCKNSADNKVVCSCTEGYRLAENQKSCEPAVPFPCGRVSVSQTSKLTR
Coagulation factor IX, sequence (P00740 227-461 limits assumed): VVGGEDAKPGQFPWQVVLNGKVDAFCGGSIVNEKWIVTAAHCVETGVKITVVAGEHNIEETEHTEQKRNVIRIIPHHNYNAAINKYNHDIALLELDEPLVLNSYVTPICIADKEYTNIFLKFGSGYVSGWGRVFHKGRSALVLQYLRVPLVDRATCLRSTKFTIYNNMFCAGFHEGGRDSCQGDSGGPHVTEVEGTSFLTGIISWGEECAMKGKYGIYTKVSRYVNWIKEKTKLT
Coagulation factor X, sequence (P00742 41-179 limits assumed): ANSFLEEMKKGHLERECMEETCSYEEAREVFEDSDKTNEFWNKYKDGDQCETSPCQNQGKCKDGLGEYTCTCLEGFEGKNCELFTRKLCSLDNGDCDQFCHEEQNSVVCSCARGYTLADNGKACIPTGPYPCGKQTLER
Coagulation factor X, sequence (P00742 235-488 limits assumed): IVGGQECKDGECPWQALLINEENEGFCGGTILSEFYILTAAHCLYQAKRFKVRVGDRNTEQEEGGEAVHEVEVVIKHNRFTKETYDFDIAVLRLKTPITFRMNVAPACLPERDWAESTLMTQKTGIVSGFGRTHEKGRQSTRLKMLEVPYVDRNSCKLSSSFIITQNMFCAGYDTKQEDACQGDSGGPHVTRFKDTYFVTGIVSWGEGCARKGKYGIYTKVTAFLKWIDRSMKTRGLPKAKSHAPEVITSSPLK

Regarding `N=C(N)c1cc2c(OC(CO)c3ccccc3)cccc2s1` (stereo not drawn), the Ki at Coagulation factor X was 1740 nM; at Coagulation factor IX, 270 nM.

With `CN(C)CCOc1ccc(NC(=O)OCC(Oc2cccc3sc(C(=N)N)cc23)c2ccccc2)cc1` (stereo not drawn), the Ki on Coagulation factor X is 872 nM; on Coagulation factor IX it was 4 nM; in assay [3], 201 nM. Moreover, the Ratio Ki in assay [1] was 218; in assay [2], 50.

Turning to `COC(=O)CCNC(=O)C(Oc1cccc2sc(C(=N)N)cc12)c1ccccc1` (stereo not drawn), the Ki at Coagulation factor IX was 8400 nM.

`N=C(N)c1cc2c(OC(C(=O)NCc3ccccc3)c3ccccc3)cccc2s1` (stereo not drawn): the Ki was 950 nM at Coagulation factor X, 390 nM at Coagulation factor IX and 510 nM in assay [3].

For the compound `COC(=O)C(C)Oc1cccc2sc(C(=N)N)cc12` (stereo not drawn), the Ki on Coagulation factor X was more than 100000 nM; at Coagulation factor IX it was 5150 nM; in assay [3] it was 2270 nM.

With `CCOC(=O)c1nccn1-c1ccc(NC(=O)C(Oc2cccc3sc(C(=N)N)cc23)c2ccccc2)cc1` (stereo not drawn), the Ki turned out to be 2.6 nM on Coagulation factor X, 420 nM at Coagulation factor IX and 190 nM in assay [3].

On to `COc1ccc(NC(=O)C(Oc2cccc3sc(C(=N)N)cc23)c2ccccc2)cc1` (stereo not drawn), for which the Ki came to 52 nM at Coagulation factor X, 140 nM on Coagulation factor IX and 140 nM in assay [3].

`CN(C)C(=O)c1ccc(NC(=O)C(Oc2cccc3sc(C(=N)N)cc23)c2ccccc2)cc1` (stereo not drawn): the Ki worked out at 0.6 nM on Coagulation factor X, 370 nM at Coagulation factor IX and 160 nM in assay [3].

As to `N=C(N)c1cc2c(OC(CN)c3ccccc3)cccc2s1` (stereo not drawn), the inhibitory constant (Ki) worked out at 4450 nM on Coagulation factor X, 160 nM at Coagulation factor IX and 270 nM in assay [3].

Turning to `N=C(N)c1cc2c(OC(C(=O)Nc3ccc(C(=O)N4CCCC4)cc3)c3ccccc3)cccc2s1` (stereo not drawn), the Ki at Coagulation factor X stood at 0.5 nM; on Coagulation factor IX it was 290 nM; in assay [3], 130 nM.

Regarding `N=C(N)c1cc2c(OC(C(=O)Nc3ccccc3)c3ccccc3)cccc2s1` (stereo not drawn), the Ki at Coagulation factor X was 150 nM; at Coagulation factor IX it was 170 nM; in assay [3], 140 nM.

In the case of `COCc1cc(NC(=O)OCC(Oc2cccc3sc(C(=N)N)cc23)c2ccccc2)n(C)n1` (stereo not drawn), the Ki on Coagulation factor X worked out at 1560 nM; at Coagulation factor IX, 9 nM; in assay [3], 109 nM. In addition, the Ratio Ki was found to be 173 in assay [1] and 12 in assay [2].

In the case of `N=C(N)c1cc2c(O[C@@H](c3ccccc3)c3nc(-c4ccccc4)no3)cccc2s1`, the results for the Ki (on Coagulation factor X; on Coagulation factor IX; in assay [3]) were 3970 nM, 270 nM and 650 nM, respectively.

On to `N=C(N)c1cc2c(OC(COC(=O)Nc3ccccc3CN)c3ccccc3)cc(F)cc2s1` (stereo not drawn), for which the figures for the inhibitory constant (Ki) (at Coagulation factor X; at Coagulation factor IX; in assay [3]) were 2110 nM, 4.4 nM and 828 nM, respectively. The Ratio Ki in assay [1] was 486; in assay [2], 190.

Take `COc1ccc(NC(=O)OC[C@@H](Oc2cccc3sc(C(=N)N)cc23)c2ccccc2)cc1`: the values for the Ki (on Coagulation factor X; at Coagulation factor IX; in assay [3]) were 3770 nM, 35 nM and 1630 nM, respectively. Further, the Ratio Ki in assay [1] was 108; in assay [2], 47.

With `COC(=O)Cn1nc(C)c(NC(=O)OCC(Oc2cccc3sc(C(=N)N)cc23)c2ccccc2)c1C` (stereo not drawn), the Ki at Coagulation factor X amounted to 1300 nM; at Coagulation factor IX, 11 nM; in assay [3], 59 nM. Besides, the Ratio Ki was 118 in assay [1] and 5 in assay [2].

As to `N=C(N)c1cc2c(OC(COC(=O)Nc3ccccc3F)c3ccccc3)cccc2s1` (stereo not drawn), the Ki at Coagulation factor X was found to be 550 nM; at Coagulation factor IX, 5 nM; in assay [3], 331 nM. In addition, the values for the Ratio Ki in assay [1] and in assay [2] were 110 and 62, respectively.

Regarding `CN(C)CCNC(=O)C(Oc1cccc2sc(C(=N)N)cc12)c1ccccc1` (stereo not drawn), the Ki at Coagulation factor X is 3400 nM; on Coagulation factor IX it was 1000 nM; in assay [3], 2130 nM.

As for `CNCc1ccccc1NC(=O)OCC(Oc1cccc2sc(C(=N)N)cc12)c1ccccc1` (stereo not drawn), the Ki at Coagulation factor X came out at 1150 nM; on Coagulation factor IX, 3 nM; in assay [3], 308 nM. The results for the Ratio Ki in assay [1] and in assay [2] were 383 and 103, respectively.

As to `COc1ccccc1NC(=O)C(Oc1cccc2sc(C(=N)N)cc12)c1ccccc1` (stereo not drawn), the Ki turned out to be 70 nM on Coagulation factor X, 140 nM on Coagulation factor IX and 120 nM in assay [3].

For `N=C(N)c1cc2c(OC(COC(=O)Nc3ccccc3)c3ccccc3)cc(F)cc2s1` (stereo not drawn), the Ki at Coagulation factor X turned out to be 1590 nM; at Coagulation factor IX, 15.5 nM; in assay [3], 2110 nM. Also, the results for the Ratio Ki in assay [1] and in assay [2] were 102 and 137, respectively.

Take `CC(C)CNCc1ccccc1NC(=O)OCC(Oc1cccc2sc(C(=N)N)cc12)c1ccccc1` (stereo not drawn): the Ki on Coagulation factor X came out at 583 nM; on Coagulation factor IX, 2 nM; in assay [3] it was 733 nM. Also, the results for the Ratio Ki in assay [1] and in assay [2] were 292 and 367, respectively.

Consider `N=C(N)c1cc2c(OC(COC(=O)Nc3c(F)cccc3F)c3ccccc3)cccc2s1` (stereo not drawn), for which the Ki at Coagulation factor X was 1300 nM; on Coagulation factor IX, 7 nM; in assay [3], 249 nM. The Ratio Ki in assay [1] is 186; in assay [2] it was 34.

Turning to `CNC(=O)OCC(Oc1cccc2sc(C(=N)N)cc12)c1ccccc1` (stereo not drawn), the inhibition constant Ki stood at 700 nM on Coagulation factor X, 97 nM on Coagulation factor IX and 210 nM in assay [3].

On to `Cc1ccccc1NC(=O)OCC(Oc1cccc2sc(C(=N)N)cc12)c1ccccc1` (stereo not drawn), for which the Ki on Coagulation factor X was 1180 nM; at Coagulation factor IX it was 8 nM; in assay [3] it was 308 nM. In addition, the figures for the Ratio Ki in assay [1] and in assay [2] were 148 and 36, respectively.

`CCNC(=O)OCC(Oc1cccc2sc(C(=N)N)cc12)c1ccccc1` (stereo not drawn): the inhibitory constant (Ki) came to 360 nM on Coagulation factor X, 28 nM on Coagulation factor IX and 150 nM in assay [3].

As to `CN(C)Cc1ccccc1NC(=O)OCC(Oc1cccc2sc(C(=N)N)cc12)c1ccccc1` (stereo not drawn), the Ki was 828 nM at Coagulation factor X, 8 nM on Coagulation factor IX and 609 nM in assay [3]. For the same compound, the Ratio Ki in assay [1] was 104; in assay [2], 76.

Take `N=C(N)c1cc2c(OC(CNCc3ccccc3)c3ccccc3)cccc2s1` (stereo not drawn): the results for the inhibition constant Ki (at Coagulation factor X; at Coagulation factor IX; in assay [3]) were 250 nM, 100 nM and 310 nM, respectively.

Take `N=C(N)c1cc2c(OC(CNC(=O)Nc3ccccc3)c3ccccc3)cccc2s1` (stereo not drawn): the values for the Ki (at Coagulation factor X; at Coagulation factor IX; in assay [3]) were 960 nM, 29 nM and 250 nM, respectively.

For the compound `N=C(N)c1cc2c(OC(COC(=O)Nc3ccccc3CN)c3ccccc3)cccc2s1` (stereo not drawn), the results for the Ki (at Coagulation factor X; at Coagulation factor IX; in assay [3]) were 825 nM, 4 nM and 297 nM, respectively. For the same compound, the results for the Ratio Ki in assay [1] and in assay [2] were 206 and 74, respectively.

As for `N=C(N)c1cc2c(OC(COC(=O)Nc3cccc(F)c3)c3ccccc3)cccc2s1` (stereo not drawn), the Ki was 1300 nM at Coagulation factor X, 25 nM on Coagulation factor IX and 935 nM in assay [3]. Further, the Ratio Ki in assay [1] was 52; in assay [2] it was 37.

As to `CN1CCN(Cc2ccc(NC(=O)OCC(Oc3cccc4sc(C(=N)N)cc34)c3ccccc3)cc2)CC1` (stereo not drawn), the inhibition constant (Ki) at Coagulation factor X came to 1560 nM; on Coagulation factor IX it was 10 nM; in assay [3] it was 201 nM. Further, the values for the Ratio Ki in assay [1] and in assay [2] were 156 and 20, respectively.

With `COc1cccc(NC(=O)C(Oc2cccc3sc(C(=N)N)cc23)c2ccccc2)c1` (stereo not drawn), the Ki on Coagulation factor X is 290 nM; on Coagulation factor IX, 130 nM; in assay [3], 170 nM.

As to `CNCc1cc(NC(=O)OCC(Oc2cccc3sc(C(=N)N)cc23)c2ccccc2)n(C)n1` (stereo not drawn), the Ki was determined as 1270 nM at Coagulation factor X, 5 nM on Coagulation factor IX and 251 nM in assay [3]. Also, the values for the Ratio Ki in assay [1] and in assay [2] were 254 and 50, respectively.

For `Cc1noc(C)c1NC(=O)OCC(Oc1cccc2sc(C(=N)N)cc12)c1ccccc1` (stereo not drawn), the results for the Ki (at Coagulation factor X; on Coagulation factor IX; in assay [3]) were 2250 nM, 12 nM and 142 nM, respectively. Moreover, the Ratio Ki in assay [1] was 210; in assay [2], 12.

`CN(C)Cc1ccccc1NC(=O)OCC(Oc1cc(F)cc2sc(C(=N)N)cc12)c1ccccc1` (stereo not drawn): the Ki on Coagulation factor X stood at 1360 nM; on Coagulation factor IX it was 8.1 nM; in assay [3], 940 nM. Also, the Ratio Ki in assay [1] was determined as 169; in assay [2], 117.

Consider `COC(=O)C(Oc1cccc2sc(C(=N)N)cc12)c1ccccc1` (stereo not drawn), for which the Ki at Coagulation factor X was 13800 nM; on Coagulation factor IX, 500 nM; in assay [3] it was 500 nM.

`N=C(N)c1cc2c(OC(COC(=O)NCc3ccccc3)c3ccccc3)cccc2s1` (stereo not drawn): the results for the Ki (at Coagulation factor X; on Coagulation factor IX; in assay [3]) were 830 nM, 61 nM and 510 nM, respectively.

As for `CC(=O)NCC(Oc1cccc2sc(C(=N)N)cc12)c1ccccc1` (stereo not drawn), the figures for the Ki (at Coagulation factor X; on Coagulation factor IX; in assay [3]) were 1300 nM, 340 nM and 220 nM, respectively.

In the case of `COc1ccc(NC(=O)OC[C@H](Oc2cccc3sc(C(=N)N)cc23)c2ccccc2)cc1`, the Ki was found to be 600 nM on Coagulation factor X, 3 nM at Coagulation factor IX and 89 nM in assay [3]. Further, the Ratio Ki in assay [1] amounted to 200; in assay [2] it was 30.

Consider `N=C(N)c1cc2c(OC(COC(=O)Nc3ccc(F)cc3F)c3ccccc3)cccc2s1` (stereo not drawn), for which the Ki on Coagulation factor X worked out at 1480 nM; on Coagulation factor IX, 7 nM; in assay [3] it was 575 nM. The Ratio Ki was found to be 212 in assay [1] and 82 in assay [2].

Turning to `COc1ccc(NC(=O)OCC(Oc2cccc3sc(C(=N)N)cc23)c2ccccc2)cc1` (stereo not drawn), the figures for the Ki (on Coagulation factor X; on Coagulation factor IX; in assay [3]) were 800 nM, 5 nM and 226 nM, respectively. The values for the Ratio Ki in assay [1] and in assay [2] were 160 and 45, respectively.

For `N=C(N)c1cc2c(OC(CNC(=O)Oc3ccccc3)c3ccccc3)cccc2s1` (stereo not drawn), the Ki amounted to 560 nM on Coagulation factor X, 50 nM on Coagulation factor IX and 85 nM in assay [3].

With `N=C(N)c1cc2c(OC(COC(=O)Nc3ccccc3)c3ccccc3)cccc2s1` (stereo not drawn), the Ki at Coagulation factor X is 1810 nM; at Coagulation factor IX, 10 nM; in assay [3], 440 nM. The Ratio Ki amounted to 181 in assay [1] and 44 in assay [2].
